{"data": "Published values from different studies", "note": "Compare with care: the assays were run in different laboratories."}
{"SMILES": "Clc1ccc(CSc2nnc(-c3ccccn3)n2Cc2ccco2)cc1Cl", "medium": "aqueous buffer", "pH": "pH 6.2", "solubility": "0.29 µg/mL"}
{"SMILES": "CC(=O)N[C@@H](CC(N)=O)C(=O)N[C@@H](CCCNC(=N)N)C(=O)N[C@@H](CC(C)C)C(=O)N[C@H]1CSSC[C@@H](C(=O)N[C@H](C(N)=O)[C@@H](C)O)NC(=O)[C@H](CCCNC(=N)N)NC(=O)[C@H](Cc2c[nH]cn2)NC(=O)[C@H](Cc2cccc3ccccc23)NC(=O)CNC(=O)[C@H](Cc2c[nH]c3ccccc23)NC(=O)[C@H](CC(=O)O)NC(=O)[C@H](CCC(N)=O)NC(=O)[C@H](Cc2cccc3ccccc23)NC(=O)[C@H](C(C)C)NC1=O", "medium": "PBS", "pH": "pH 7.4", "solubility": "300 µg/mL"}
{"SMILES": "CCCSc1ccc2nc(NC(=O)OC)[nH]c2c1", "medium": "water", "time": "24 h", "solubility": "< 1 µg/mL"}
{"SMILES": "O=C(CCCN1CCC2(CC1)C(=O)NCN2c1ccccc1)N(CC1CCCCC1)c1ccccc1", "medium": "PBS", "time": "24 h", "pH": "pH 7.4", "temperature": "37 °C", "solubility": "626 µM"}
{"SMILES": "CC[C@H](C)[C@H](NC(C)=O)C(=O)N[C@H]1CSSC[C@@H](C(=O)N[C@H](C(N)=O)[C@@H](C)O)NC(=O)[C@H](CCCNC(=N)N)NC(=O)[C@H](Cc2c[nH]cn2)NC(=O)[C@](C)(CC)NC(=O)CNC(=O)[C@H](Cc2c[nH]c3ccccc23)NC(=O)[C@H](CC(=O)O)NC(=O)[C@H](CCC(N)=O)NC(=O)[C@H](Cc2c[nH]c3ccccc23)NC(=O)[C@H](C(C)C)NC1=O", "medium": "PBS", "pH": "pH 7.4", "solubility": "3470 µg/mL"}
{"SMILES": "COc1ccc(NC(=O)N2CCCCN3[C@H](CN(C)C)[C@H](c4ccc(C#Cc5ccccc5)cc4)[C@@H]3C2)cc1", "medium": "aqueous buffer", "pH": "pH 1", "solubility": "155 µM"}
{"SMILES": "O=C1C=C(N(Cc2ccc(Cl)nc2)CC(F)F)CO1", "medium": "water", "pH": "pH 7", "solubility": "3000 µg/mL"}
{"SMILES": "C#Cc1ccc2c(c1)C(c1ccccn1)=NCc1c(-c3cnco3)ncn1-2.Cl", "medium": "water", "time": "24 h", "temperature": "25 °C", "solubility": "5560 µg/mL"}
{"SMILES": "O=c1[nH]c2ccccc2n1CCCN1CCC(n2c(=O)[nH]c3cc(Cl)ccc32)CC1", "medium": "FaSSIF", "time": "24 h", "pH": "pH 7.4", "temperature": "37 °C", "solubility": "135 µg/mL"}
{"SMILES": "C=CC[C@@]1(C)NC(=O)CNC(=O)[C@H](Cc2c[nH]c3ccccc23)NC(=O)[C@H](CC(=O)O)NC(=O)[C@H](CCC(N)=O)NC(=O)[C@H](Cc2c[nH]c3ccccc23)NC(=O)[C@H](C(C)C)NC(=O)[C@@H](NC(=O)[C@@H](NC(C)=O)[C@@H](C)CC)CSSC[C@@H](C(=O)N[C@H](C(N)=O)[C@@H](C)O)NC(=O)[C@H](CCCNC(=N)N)NC(=O)[C@H](Cc2c[nH]cn2)NC1=O", "medium": "PBS", "pH": "pH 7.4", "solubility": "3350 µg/mL"}
{"SMILES": "COc1cc([C@@H]2c3cc4c(cc3[C@H](O)[C@H]3COC(=O)[C@H]23)OCO4)cc(OC)c1OC", "medium": "water", "solubility": "2200 µg/mL"}
{"SMILES": "CC[C@H](C)[C@H](NC(C)=O)C(=O)N[C@H]1CSSC[C@@H](C(=O)N[C@H](C(N)=O)[C@@H](C)O)NC(=O)[C@H](CCCNC(=N)N)NC(=O)[C@H](Cc2cnc[nH]2)NC(=O)[C@H](Cc2cccc3ccccc23)NC(=O)CNC(=O)[C@H](Cc2c[nH]c3ccccc23)NC(=O)[C@H](CC(=O)O)NC(=O)[C@H](CCC(N)=O)NC(=O)[C@H](Cc2cn(C)c3ccccc23)NC(=O)[C@H](C(C)C)NC1=O", "medium": "PBS", "pH": "pH 7.4", "solubility": "110 µg/mL"}
{"SMILES": "CC(/C=C/[C@@H]1C[C@]2(CO2)CC(C)(C)O1)=C\\C[C@H]1OC[C@@H](NC(=O)/C=C\\[C@H](C)OC(=O)C(C)(C)C)CO1", "method": "HPLC", "medium": "PBS", "solubility": "> 10 µM"}
{"SMILES": "CCc1cc(OC)cc2c(/C=N/NC(=N)NCCc3ccc(C#N)cc3)c[nH]c12", "medium": "PBS", "time": "2 h", "pH": "pH 7.4", "solubility": "55.5 µM"}
{"SMILES": "CC[C@H](C)[C@H](NC(=O)[C@H](CCCNC(=N)N)NC(=O)[C@H](CCC(=O)O)NC(C)=O)C(=O)N[C@H]1CSSC[C@@H](C(=O)N[C@H](C(N)=O)[C@@H](C)O)NC(=O)[C@H](CCCNC(=N)N)NC(=O)[C@H](Cc2c[nH]cn2)NC(=O)[C@H](Cc2cccc3ccccc23)NC(=O)CNC(=O)[C@H](Cc2c[nH]c3ccccc23)NC(=O)[C@H](CC(=O)O)NC(=O)[C@H](CCC(N)=O)NC(=O)[C@H](Cc2cccc3ccccc23)NC(=O)[C@H](C(C)C)NC1=O", "medium": "PBS", "pH": "pH 7.4", "solubility": "160 µg/mL"}
